The test system of assay [1] is PC-3. Put plainly: Cell cycle arrest in human PC3 cells assessed as accumulation at S phase at 1 uM after 24 hrs by propidium iodide staining-based FACS flow cytometric analysis (reference value: 8.5%). In kind it is functional. The method in brief:
(§1)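 PC-3 cells (1×10^6/well) exposed 24 h to test agent at 1, 5 or 10 μM. Cells washed twice in ice-cold PBS, fixed in 70% ethanol for 30 min, then treated with RNase A (0.1 mg/mL, 37 °C, 30 min). Propidium iodide staining 30 min on ice in the dark. DNA content read by flow cytometry with 488 nm excitation and doublet discrimination, 10,000 events.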
In general terms: Flow cytometry measures light scatter and fluorescence of single cells or particles in a stream.

The subject of another assay is A549. The experiment in a line: Antiproliferative activity against human A549 cells after 48 hrs by sulforhodamine B assay. The following applies: A549, 48 h. Format: functional, cell-based.
The subject of a further assay is HCT-116. The experiment in a line: Antiproliferative activity against human HCT116 cells after 48 hrs by sulforhodamine B assay. In kind it is functional, cell-based. To be noted: HCT-116, 48 h. A general note: Sulforhodamine B stains cellular protein and so reports cell mass.
Assay [2] concerns the target Transcription factor p65 (Homo sapiens) (UniProt Q04206). The experiment in a line: Inhibition of NFkappaB p65 in nuclear extract of human PC3 cells assessed as reduction in binding to consensus DNA sequence at 1 uM after 24 hrs relative to control. In kind it is cell-based. To be noted: PC-3. The method in brief:
(§2)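 PC-3 cells (5×10^6) treated 24 h at varied concentrations. Nuclear extract made by hypotonic lysis (HEPES/KOH pH 7.9) followed by high-salt extraction. Nuclear protein (20 µg) incubated overnight at 4 °C in wells carrying immobilized NF-κB DNA consensus element, then anti-p65 primary antibody 1 h and HRP secondary 1 h. Substrate 30 min, OD 450 nm, normalized to untreated control = 100%.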

For assay [3], the system named is PC-3. Put plainly: Cell cycle arrest in human PC3 cells assessed as accumulation at M phase at 5 uM after 24 hrs by propidium iodide staining-based FACS flow cytometric analysis (reference value: 3%). In kind it is functional. The method in brief: as §1
The next assay relates to THP-1. The experiment in a line: Antiproliferative activity against human THP1 cells after 48 hrs by sulforhodamine B assay. Format: functional, cell-based. To be noted: THP-1, 48 h.
The subject of assay [4] is PC-3. Put plainly: Cell cycle arrest in human PC3 cells assessed as accumulation at S phase at 5 uM after 24 hrs by propidium iodide staining-based FACS flow cytometric analysis (reference value: 8.5%). In kind it is functional. The method in brief:
as §1

The target in assay [5] is Transcription factor p65 (Homo sapiens) (UniProt Q04206). Put plainly: Inhibition of NFkappaB p65 in nuclear extract of human PC3 cells assessed as reduction in binding to consensus DNA sequence at 10 uM after 24 hrs relative to control. In kind it is cell-based. The following applies: PC-3. The method in brief:
as §2

The subject of assay [6] is PC-3. The experiment in a line: Cell cycle arrest in human PC3 cells assessed as accumulation at M phase at 1 uM after 24 hrs by propidium iodide staining-based FACS flow cytometric analysis (reference value: 3%). In kind it is functional. The method in brief: as §1
In the next assay the test system is HEp-2. The experiment in a line: Antiproliferative activity against human Hep2 cells after 48 hrs by sulforhodamine B assay. In kind it is functional, cell-based. The following applies: HEp-2, 48 h.
Assay [7] relates to PC-3. The experiment in a line: Antiproliferative activity against human PC3 cells after 48 hrs by sulforhodamine B assay. Format: functional, cell-based. The following applies: PC-3, 48 h.
The subject of assay [8] is PC-3. Put plainly: Cell cycle arrest in human PC3 cells assessed as accumulation at G0/G1 phase at 5 uM after 24 hrs by propidium iodide staining-based FACS flow cytometric analysis (reference value: 68.2%). Format: functional. The method in brief: as §1
The target in assay [9] is Transcription factor p65 (Homo sapiens) (UniProt Q04206). The experiment in a line: Inhibition of NFkappaB p65 in nuclear extract of human PC3 cells assessed as reduction in binding to consensus DNA sequence at 5 uM after 24 hrs relative to control. Format: cell-based. The following applies: PC-3. The method in brief:
as §2

The subject of assay [10] is PC-3. The experiment in a line: Cell cycle arrest in human PC3 cells assessed as accumulation at subG1 phase at 5 uM after 24 hrs by propidium iodide staining-based FACS flow cytometric analysis (reference value: 13.1%). Format: functional. The method in brief: as §1
For assay [11], the system named is PC-3. Put plainly: Cell cycle arrest in human PC3 cells assessed as accumulation at subG1 phase at 10 uM after 24 hrs by propidium iodide staining-based FACS flow cytometric analysis (reference value: 13.1%). In kind it is functional. The method in brief:
as §1

For assay [12], the target named is Transcription factor p65 (Homo sapiens) (UniProt Q04206). Put plainly: Inhibition of NFkappaB p65 in nuclear extract of human PC3 cells assessed as reduction in binding to DNA response element after 24 hrs. In kind it is cell-based. To be noted: PC-3. The method in brief:
as §2

For the next assay, the system named is MCF7. Put plainly: Antiproliferative activity against human MCF7 cells after 48 hrs by sulforhodamine B assay. To be noted: MCF7, 48 h. Format: functional, cell-based.
In assay [13] the test system is PC-3. Put plainly: Cell cycle arrest in human PC3 cells assessed as accumulation at subG1 phase after 24 hrs by propidium iodide staining-based FACS flow cytometric analysis. In kind it is functional. The method in brief:
as §1

Assay [14] concerns PC-3. The experiment in a line: Cell cycle arrest in human PC3 cells assessed as accumulation at G0/G1 phase at 1 uM after 24 hrs by propidium iodide staining-based FACS flow cytometric analysis (reference value: 68.2%). In kind it is functional. The method in brief:
as §1

In assay [15] the test system is PC-3. The experiment in a line: Cell cycle arrest in human PC3 cells assessed as accumulation at S phase at 10 uM after 24 hrs by propidium iodide staining-based FACS flow cytometric analysis (reference value: 8.5%). In kind it is functional. The method in brief: as §1
The subject of assay [16] is PC-3. Put plainly: Cell cycle arrest in human PC3 cells assessed as accumulation at M phase at 10 uM after 24 hrs by propidium iodide staining-based FACS flow cytometric analysis (reference value: 3%). Format: functional. The method in brief:
as §1

In assay [17] the test system is PC-3. The experiment in a line: Cell cycle arrest in human PC3 cells assessed as accumulation at subG1 phase at 1 uM after 24 hrs by propidium iodide staining-based FACS flow cytometric analysis (reference value: 13.1%). Format: functional. The method in brief: as §1
In assay [18] the test system is PC-3. The experiment in a line: Cell cycle arrest in human PC3 cells assessed as accumulation at G0/G1 phase at 10 uM after 24 hrs by propidium iodide staining-based FACS flow cytometric analysis (reference value: 68.2%). In kind it is functional. The method in brief:
as §1

Chain of Transcription factor p65 (Homo sapiens) (Q04206 whole entry): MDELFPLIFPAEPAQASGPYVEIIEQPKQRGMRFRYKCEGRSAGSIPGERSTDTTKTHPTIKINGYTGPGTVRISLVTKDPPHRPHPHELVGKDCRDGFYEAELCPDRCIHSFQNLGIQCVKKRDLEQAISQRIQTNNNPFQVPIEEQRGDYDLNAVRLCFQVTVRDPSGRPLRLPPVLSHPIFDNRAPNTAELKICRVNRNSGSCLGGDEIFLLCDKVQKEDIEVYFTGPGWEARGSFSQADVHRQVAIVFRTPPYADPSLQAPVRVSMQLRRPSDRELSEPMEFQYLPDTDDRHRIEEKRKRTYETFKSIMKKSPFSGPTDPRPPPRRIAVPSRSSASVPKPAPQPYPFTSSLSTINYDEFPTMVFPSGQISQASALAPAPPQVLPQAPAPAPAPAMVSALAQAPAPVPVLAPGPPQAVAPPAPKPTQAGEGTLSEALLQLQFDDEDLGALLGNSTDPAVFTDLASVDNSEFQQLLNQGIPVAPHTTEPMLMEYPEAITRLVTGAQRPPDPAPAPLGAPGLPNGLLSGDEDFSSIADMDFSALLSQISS

Turning to `CC1=C2[C@H]3OC(=O)C4(C[C@@H](c5ccc(Br)cc5)N(c5ccccc5)O4)[C@@H]3CC[C@@]2(C)C=CC1=O` (stereo partly drawn), the Activity with PC-3 [1] came to 6.2%; in the assay with PC-3 [3], 1.2%; in the assay with PC-3 [4], 4.5%; in the assay with PC-3 [6], 2%; with PC-3 [8], 43.5%; in the assay with PC-3 [10], 39.7%. The Activity is 67.9% with PC-3 [11]; “Dose-dependent effect” in the assay with PC-3 [13]; 60.9% with PC-3 [14]; 0.4% in the assay on PC-3 [15]; 0.4% in the assay with PC-3 [16]; 25.6% with PC-3 [17]. In addition, the Activity with PC-3 [18] is 3.1%. The IC50 in the assay with A549 is 31 µM; in the assay on HCT-116, 37 µM; with THP-1, 0.5 µM; with HEp-2, 65 µM; in the assay on PC-3 [7], 0.01 µM; with MCF7 it was 0.3 µM. In addition, the inhibition was 20% in assay [2], 57% in assay [5], 43% in [9] and “Dose-dependent effect” in assay [12].

The term IC50 denotes the point on the concentration scale where inhibition reaches its midpoint. Low readings indicate greater potency, high ones weaker potency. A word on the inhibition: it is the percentage by which the read-out fell short of the control.
